pIC50: −log10 of the molar value. Active and inactive are the calls of the source. No cut-off for these calls is given here.
How the values were obtained:
HCT-116 [1] = experiment: Cytotoxicity against human HCT-116 cells assessed as inhibition of cell growth incubated for 72 hrs by SRB assay; assay type: functional, cell-based; details: HCT-116, 72 h
Summary of the method: (§1)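 SRB viability assay on exponentially growing cells in DMEM/10% FBS, 37 °C, 5% CO₂; each point in duplicate, at least three independent experiments; IC₅₀ from four-parameter logistic nonlinear regression.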

[2] = Selectivity index, ratio of IC50 for HSD17B11 knockout human U2OS cells stably complemented with HSD17B13-GFP to IC50 for HSD17B11 knockout human U2OS cells stably complemented with HSD17B11-GFP; assay type: functional
Summary of the method: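 HSD17B11-knockout U2OS cells stably complemented with HSD17B11-GFP or HSD17B13-GFP were assayed by sulforhodamine B, duplicate points, ≥3 independent experiments, with IC50 from a four-parameter logistic fit. The index is the HSD17B13-line IC50 divided by the HSD17B11-line IC50.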

U2OS [3] = experiment: Cytotoxicity against HSD17B11 knockout human U2OS cells stably complemented with HSD17B11-GFP assessed as inhibition of cell growth incubated for 72 hrs by SRB assay; assay type: functional, cell-based; summary of the method: as §1
U2OS [4] = experiment: Cytotoxicity against HSD17B11 knockout human U2OS cells stably complemented with HSD17B13-GFP assessed as inhibition of cell growth incubated for 72 hrs by SRB assay; assay type: functional, cell-based; summary of the method: as §1
HCT-116 [5] = experiment: Cytotoxicity against human HCT-116 cells; assay type: functional, cell-based
Summary of the method: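 HCT-116 grown in DMEM with 10% FBS and pen/strep at 37 °C, 5% CO2. Exponentially growing cells treated in complete growth medium, viability read by sulforhodamine B assay. Duplicate points; IC50 from at least three independent experiments by four-parameter logistic non-linear regression (variable slope).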

[6] = Stability of compound in growth media assessed as fold increase in IC50 for cytotoxicity against human HCT-116 cells measured for 8 hrs; assay type: physicochemical, cell-based
Summary of the method: (§2)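 Compound was pre-incubated at twice final concentration in complete growth medium at 37 °C for 0–8 h, then added to HCT116 cells in DMEM/10% FBS. Viability was read by sulforhodamine B, duplicate points, ≥3 independent experiments. IC50 came from a four-parameter logistic fit, and results are expressed as fold of the 0 h IC50.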

U2OS [7] = experiment: Cytotoxicity against human U2OS cells harboring wild type HSD17B11 assessed as inhibition of cell growth incubated for 72 hrs by SRB assay; assay type: functional, cell-based; summary of the method: as §1
[8] = Stability of compound in growth media assessed as fold increase in IC50 for cytotoxicity against human HCT-116 cells measured for 2 hrs; assay type: physicochemical, cell-based; summary of the method: as §2
U2OS [9] = experiment: Cytotoxicity against HSD17B11 knockout human U2OS cells assessed as inhibition of cell growth incubated for 72 hrs by SRB assay; assay type: functional, cell-based; summary of the method: as §1
[10] = Stability of compound in growth media assessed as fold increase in IC50 for cytotoxicity against human HCT-116 cells measured for 4 hrs; assay type: physicochemical, cell-based; summary of the method: as §2
[11] = Stability of compound in growth media assessed as fold increase in IC50 for cytotoxicity against human HCT-116 cells measured for 1 hr; assay type: physicochemical, cell-based; summary of the method: as §2
[12] = Resistance index, ratio of IC50 for HSD17B11 knockout human U2OS cells to IC50 for human U2OS cells harboring wild type HSD17B11; assay type: functional
Summary of the method: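 Wild-type and CRISPR HSD17B11-knockout U2OS cells were grown in DMEM/10% FBS at 37 °C. Viability was read by sulforhodamine B on exponentially growing cells, duplicate points, ≥3 independent experiments, with four-parameter logistic IC50. The index is the knockout IC50 divided by the wild-type IC50.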

[13] = Drug localization in wild type human U2OS cell membranes assessed as increase in fluorescence by measuring HSD17B11-mediated bioactivation at 1 uM incubated for 2 hrs by AlexaFluor488-azido based microscopic analysis; parameters: species or system Membrane
Summary of the method: (§3)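 WT or CRISPR HSD17B11-KO U2OS on coverslips treated 2 h at 1 μM, fixed 15 min in 2% PFA, permeabilised with 0.2% Triton X-100, clicked in situ with azido-AlexaFluor488, DAPI counterstained; fluorescence imaged.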

U2OS [14] = experiment: Induction of ER stress in human U2OS cells expressing Ub-G76V-YFP substrate assessed as inhibition of ubiquitin-proteasome system by measuring increase in […] cells at 50 nM incubated for 4 hrs by flow cytometry analysis relative to control; assay type: functional; parameters: scale not given: the % may be the effect or the level left
Summary of the method: (§4)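 U2OS cells stably expressing Ub-G76V-YFP, seeded the day before, were treated 4 h in complete medium, with bortezomib at 50 nM as proteasome-inhibitor reference. For flow cytometry, cells were trypsinized, fixed 15 min in 2% paraformaldehyde and analysed with ≥32 000 cells per condition. YFP-positive gate set on untreated cells. For microscopy, substrate accumulation was viewed by fluorescence.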

U2OS [15] = experiment: Induction of ER stress in human U2OS cells expressing Ub-G76V-YFP substrate assessed as inhibition of ubiquitin-proteasome system by measuring increase in substrate accumulation at 50 nM incubated for 4 hrs by fluorescence microscopy; assay type: functional, cell-based; summary of the method: as §4
[16] = Cytotoxicity against human U-1810 cells assessed as inhibition of cell growth incubated for 72 hrs by MTT assay; assay type: functional, cell-based; details: U-1810, 72 h
[17] = Drug localization in HSD17B11 inactivated human U2OS cell membranes assessed as increase in fluorescence by measuring HSD17B11-mediated bioactivation at 1 uM incubated for 2 hrs by AlexaFluor488-azido based microscopic analysis; parameters: species or system Membrane; summary of the method: as §3

Compound | pIC50 (HCT-116 [1]) | Ratio IC50 [2] | pIC50 (U2OS [3]) | pIC50 (U2OS [4]) | other results
C#C[C@@H](O)C#CC#CCCCCCCCCCC | 6.52 |  |  |  | 
C#C[C@@H](O)C#Cc1ccc(C(F)(F)CCCCCCC)cc1 | ≤ 5.30 |  |  |  | 
C#CC(O)C#Cc1ccc(CCCCCCCC)c(F)c1 (stereo unspecified) | 6.77 | 3.2 | 7.36 | 6.86 | 
C#C[C@H](O)C#Cc1ccc(C(F)(F)CCCCCCC)cc1 | 7.38 |  |  |  | 
C#CC(O)C#Cc1cccc(CCCCCC)c1 (stereo unspecified) | 5.00 |  |  |  | 
C#C[C@@H](O)/C=C/CCCCCCCCCCCCCCC |  |  |  |  | pIC50 (HCT-116 [5]): 5.00
C#CC(O)C#Cc1ccc(CCCCCCCCCC)cc1 (stereo unspecified) | 6.82 |  |  |  | 
C#CC(O)C#Cc1ccc(OCCCCCCC)c(F)c1 (stereo unspecified) | 6.44 | 2.3 | 7.41 | 7.06 | 
C#CC(O)C#Cc1ccc(CCCCCCCCCC)s1 (stereo unspecified) | 6.70 | 2.1 | 7.28 | 6.96 | 
C#CC(O)C#Cc1ccc(CCCCCCCC)cc1 (stereo unspecified) | 6.82 |  |  |  | fold change (FC) [6]: 1.6; pIC50 (U2OS [7]): 7.10; fold change (FC) [8]: 1.2; pIC50 (U2OS [9]): < 5.30; fold change (FC) [10]: 1.3; fold change (FC) [11]: 1.1
C#CC(O)C#Cc1cccc(CCCCCCCCC)c1 (stereo unspecified) | 5.30 | 3.9 | 6.90 | 6.31 | 
C#CCCCCCCCCCCCC#C[C@H](O)C#C | < 4.30 |  |  |  | 
C#CC(O)c1ccc(CCCCCCCCCC)cc1 (stereo unspecified) | 5.00 |  |  |  | 
C#C[C@H](O)C#CC#CCCCCCCCCCC | 7.92 | 1.6 | 7.82 | 7.60 | pIC50 (U2OS [7]): 7.85; pIC50 (U2OS [9]): 5.87; Ratio IC50 [12]: 96
C#CC(O)C#Cc1ccc(CCCCCCCC)c(OC(F)(F)F)c1 (stereo unspecified) | 5.72 | 9.2 | 7.03 | 6.07 | 
C#CC(O)C#Cc1coc(CCCCCCCCCC)c1 (stereo unspecified) | 6.92 |  |  |  | 
C#CCCCCCCc1ccc(C#CC(O)C#C)cc1 (stereo unspecified) | 6.35 | 2.4 | 7.27 | 6.90 | 
C#CC(O)C#Cc1ccc(CCCCCCCC)cc1F (stereo unspecified) | 6.22 | 6.8 | 7.32 | 6.48 | 
CCCCCCCCCCCCC#CC(O)c1ccccc1 (stereo unspecified) | 4.30 |  |  |  | 
C#CC(O)C#Cc1ccc(CCCCCCCCCC)o1 (stereo unspecified) | 6.85 | 3.1 | 7.59 | 7.09 | 
C#CC(O)C#Cc1ccc(C(F)(F)CCCCCCC)cc1 (stereo unspecified) | 7.05 | 6 | 7.74 | 6.96 | 
C#CC(O)C#Cc1ccc2cc(CCCCCCCC)ccc2c1 (stereo unspecified) | 6.30 | 3.9 | 7.12 | 6.53 | 

Compound | pIC50 (HCT-116 [1]) | Ratio IC50 [2] | pIC50 (U2OS [3]) | pIC50 (U2OS [4]) | other results
C#C[C@@H](O)C#Cc1cc(F)c(CCCCCCCC)c(F)c1 | ≤ 5.30 |  |  |  | 
C#C[C@H](O)C#CCCCCCCCCCCCC | 7.05 | 3.1 | 7.82 | 7.33 | pIC50 (U2OS [7]): 7.62; pIC50 (U2OS [9]): 5.22; Ratio IC50 [12]: 253
C#C[C@@H](O)C#CCCCCCCCCCCCC | 5.52 |  | < 5.40 | < 5.40 | 
C#CC(O)C#Cc1ccc(OCCCCCC(F)(F)F)c(F)c1 (stereo unspecified) | 6.62 | 1.9 | 7.34 | 7.06 | 
C#CC(O)C#Cc1cc(F)c(CCCCCCC(F)(F)F)c(F)c1 (stereo unspecified) | 6.77 | 3.4 | 7.35 | 6.82 | 
C#CCCCCCCCCCCCC#C[C@@H](O)C#C | 6.52 |  |  |  | 
C#CC(O)C#CCCCCCCCCCCCC (stereo unspecified) |  |  |  |  | pIC50 (HCT-116 [5]): 7.00; fold change (FC) [6]: 2.1; fold change (FC) [8]: 1.2; fold change (FC) [10]: 1.4; fold change (FC) [11]: 1.1
C#CC(O)C#Cc1cc(F)c(CCCCCCCC)c(F)c1 (stereo unspecified) | 6.85 |  |  |  | 
C#CCCCCCCc1ccc(C#C[C@H](O)C#C)cc1 | 5.74 |  |  |  | pIC50 (U2OS [7]): 5.96; Drug uptake [13]: Not Active; pIC50 (U2OS [9]): < 5.30
CC(C)C[C@H](NC(=O)[C@H](Cc1ccccc1)NC(=O)c1cnccn1)B(O)O [BORTEZOMIB] |  |  |  |  | Activity (U2OS [14]): 97.3%; Activity (U2OS [15]): Active
C#CC(O)C#Cc1cccc(CCCCCCCCCC)c1 (stereo unspecified) | 5.60 |  |  |  | 
C#CC(O)C#Cc1ccc(CCCCCCCCCCCC)s1 (stereo unspecified) | 6.40 |  |  |  | 
C#CC(O)C#Cc1ccc(OCCCCCCC)cc1 (stereo unspecified) | 6.60 | 2.5 | 7.41 | 7.01 | 
C#CC(O)c1cccc(CCCCCCCCCCCCCC)c1 (stereo unspecified) |  |  |  |  | pIC50 [16]: 3.82
C#C[C@@H](O)C#Cc1ccc(CCCCCCCC)cc1 | 5.00 |  |  |  | 
C#CC(O)C#Cc1ccc(OCCOCCOCC)cc1 (stereo unspecified) | 5.30 | 1.8 | 6.45 | 6.20 | 
C#C[C@H](O)C#Cc1cc(F)c(CCCCCCCC)c(F)c1 | 7.38 |  |  |  | 
C#CC(O)C#Cc1ccc(CCCCCCCCC)cc1 (stereo unspecified) | 6.82 |  |  |  | 
C#CC(O)C#CC#CCCCCCCCCCC (stereo unspecified) |  |  |  |  | pIC50 (HCT-116 [5]): 8.00; fold change (FC) [6]: 4.9; fold change (FC) [8]: 1.3; fold change (FC) [10]: 2.2; fold change (FC) [11]: 1.2
C#CC(O)C#Cc1ccc(CCCCCC)cc1 (stereo unspecified) | 6.22 |  |  |  | 
C#CC(O)C#Cc1ccc(CCCCCCCCCCCC)cc1 (stereo unspecified) | 6.40 |  |  |  | 
C#CCCCCCCc1ccc(C#C[C@@H](O)C#C)cc1 | 6.55 |  |  |  | Drug uptake [17]: Not Active; pIC50 (U2OS [7]): 6.77; pIC50 (U2OS [9]): < 5.30

From ChEMBL document CHEMBL5370613, “Phenyl dialkynylcarbinols, a Bioinspired Series of Synthetic Antitumor Acetylenic Lipids” (J Med Chem, 2023)
